From ChEMBL document CHEMBL1287651, “Synthesis and in vitro antibacterial activity of fluoroquinolone derivatives containing 3-(N'-alkoxycarbamimidoyl)-4-(alkoxyimino) pyrrolidines” (2010)
≈ marks a conversion by molar mass, not a printed value.

Legend:
Assay type in all cases: functional
Staphylococcus aureus [1] = assay: Antibacterial activity against Staphylococcus aureus ATCC […] after 18 to 24 hrs by twofold serial dilution method
In short: (§1)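 MIC determined by the standard twofold serial dilution method on agar media, screening against Gram-positive and Gram-negative strains. Levofloxacin and gemifloxacin were run alongside as reference drugs.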

Staphylococcus aureus [2] = assay: Antibacterial activity against methicillin-resistant Staphylococcus aureus 08-1 after 18 to 24 hrs by twofold serial dilution method
In short: (§2)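 Standard twofold serial agar dilution method on agar media for MIC determination. Screened against representative Gram-positive and Gram-negative strains. Levofloxacin and GMFX served as control drugs.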

Staphylococcus aureus [3] = assay: Antibacterial activity against methicillin-sensitive Staphylococcus aureus 08-2 after 18 to 24 hrs by twofold serial dilution method; in short: as §2
[4] = tested on: Staphylococcus epidermidis; assay: Antibacterial activity against methicillin-resistant Staphylococcus epidermidis 09-2 after 18 to 24 hrs by twofold serial dilution method; in short: as §2
[5] = tested on: Staphylococcus epidermidis; assay: Antibacterial activity against methicillin-resistant Staphylococcus epidermidis 09-3 after 18 to 24 hrs by twofold serial dilution method; in short: as §2
[6] = tested on: Staphylococcus epidermidis; assay: Antibacterial activity against methicillin-resistant Staphylococcus epidermidis 09-4 after 18 to 24 hrs by twofold serial dilution method; in short: as §2
[7] = tested on: Staphylococcus epidermidis; assay: Antibacterial activity against methicillin-sensitive Staphylococcus epidermidis 09-3 after 18 to 24 hrs by twofold serial dilution method; in short: as §2
[8] = tested on: Staphylococcus epidermidis; assay: Antibacterial activity against methicillin-sensitive Staphylococcus epidermidis 09-6 after 18 to 24 hrs by twofold serial dilution method; in short: as §2
Streptococcus pneumoniae [9] = assay: Antibacterial activity against Streptococcus pneumoniae 08-2 after 18 to 24 hrs by twofold serial dilution method; in short: as §1
Streptococcus pneumoniae [10] = assay: Antibacterial activity against Streptococcus pneumoniae 08-4 after 18 to 24 hrs by twofold serial dilution method; in short: as §1
Enterococcus faecium [11] = assay: Antibacterial activity against Enterococcus faecium 08-2 after 18 to 24 hrs by twofold serial dilution method; in short: as §1
Enterococcus faecium [12] = assay: Antibacterial activity against Enterococcus faecium 08-7 after 18 to 24 hrs by twofold serial dilution method; in short: as §1
Enterococcus faecalis [13] = assay: Antibacterial activity against Enterococcus faecalis 08-10 after 18 to 24 hrs by twofold serial dilution method; in short: as §1
Enterococcus faecalis [14] = assay: Antibacterial activity against Enterococcus faecalis 08-12 after 18 to 24 hrs by twofold serial dilution method; in short: as §1
Escherichia coli [15] = assay: Antibacterial activity against Escherichia coli ATCC 25922 after 18 to 24 hrs by twofold serial dilution method; in short: as §1
Escherichia coli [16] = assay: Antibacterial activity against Escherichia coli 08-21 after 18 to 24 hrs by twofold serial dilution method; in short: as §1
Escherichia coli [17] = assay: Antibacterial activity against Escherichia coli 08-22 after 18 to 24 hrs by twofold serial dilution method; in short: as §1
Klebsiella pneumoniae [18] = assay: Antibacterial activity against Klebsiella pneumoniae 09-21 after 18 to 24 hrs by twofold serial dilution method; in short: as §1
Klebsiella pneumoniae [19] = assay: Antibacterial activity against Klebsiella pneumoniae 09-22 after 18 to 24 hrs by twofold serial dilution method; in short: as §1
Klebsiella pneumoniae [20] = assay: Antibacterial activity against Klebsiella pneumoniae 09-23 after 18 to 24 hrs by twofold serial dilution method; in short: as §1
Pseudomonas aeruginosa [21] = assay: Antibacterial activity against Pseudomonas aeruginosa ATCC 27853 after 18 to 24 hrs by twofold serial dilution method; in short: as §1
Pseudomonas aeruginosa [22] = assay: Antibacterial activity against Pseudomonas aeruginosa 09-32 after 18 to 24 hrs by twofold serial dilution method; in short: as §1
Pseudomonas aeruginosa [23] = assay: Antibacterial activity against Pseudomonas aeruginosa 09-33 after 18 to 24 hrs by twofold serial dilution method; in short: as §1
Pseudomonas aeruginosa [24] = assay: Antibacterial activity against Pseudomonas aeruginosa 09-34 after 18 to 24 hrs by twofold serial dilution method; in short: as §1
Pseudomonas aeruginosa [25] = assay: Antibacterial activity against Pseudomonas aeruginosa 09-35 after 18 to 24 hrs by twofold serial dilution method; in short: as §1

| Compound | MIC (Staphylococcus aureus [1]) [µg/mL] | MIC (Staphylococcus aureus [2]) [µg/mL] | MIC (Staphylococcus aureus [3]) [µg/mL] | MIC [4] [µg/mL] | MIC [5] [µg/mL] | MIC [6] [µg/mL] | MIC [7] [µg/mL] | MIC [8] [µg/mL] | MIC (Streptococcus pneumoniae [9]) [µg/mL] | MIC (Streptococcus pneumoniae [10]) [µg/mL] | MIC (Enterococcus faecium [11]) [µg/mL] | MIC (Enterococcus faecium [12]) [µg/mL] | MIC (Enterococcus faecalis [13]) [µg/mL] | MIC (Enterococcus faecalis [14]) [µg/mL] | MIC (Escherichia coli [15]) [µg/mL] | MIC (Escherichia coli [16]) [µg/mL] | MIC (Escherichia coli [17]) [µg/mL] | MIC (Klebsiella pneumoniae [18]) [µg/mL] | MIC (Klebsiella pneumoniae [19]) [µg/mL] | MIC (Klebsiella pneumoniae [20]) [µg/mL] | also measured |
| --- | --- | --- | --- | --- | --- | --- | --- | --- | --- | --- | --- | --- | --- | --- | --- | --- | --- | --- | --- | --- | --- |
| CCO/N=C1\CN(c2c(F)cc3c(=O)c(C(=O)O)cn(CCF)c3c2F)CC1/C(N)=N\OCC (stereo not given) | 2 (≈ 4.14 µM) | 4 (≈ 8.27 µM) | > 128 | 4 (≈ 8.27 µM) | 4 (≈ 8.27 µM) | 4 (≈ 8.27 µM) | 4 (≈ 8.27 µM) | 8 (≈ 16.5 µM) | 8 (≈ 16.5 µM) | 8 (≈ 16.5 µM) | > 128 | > 128 | > 128 | > 128 | 128 (≈ 265 µM) | > 128 | > 128 | > 128 | > 128 | > 128 | MIC (Pseudomonas aeruginosa [21]): 128 µg/mL (≈ 265 µM); MIC (Pseudomonas aeruginosa [22]): > 128 µg/mL; MIC (Pseudomonas aeruginosa [23]): > 128 µg/mL; MIC (Pseudomonas aeruginosa [24]): > 128 µg/mL; MIC (Pseudomonas aeruginosa [25]): > 128 µg/mL |
| CCO/N=C1\CN(c2c(F)cc3c(=O)c(C(=O)O)cn4c3c2OC[C@@H]4C)CC1/C(N)=N\OC (stereo not given in full) | 0.25 (≈ 0.542 µM) | 0.25 (≈ 0.542 µM) | 0.25 (≈ 0.542 µM) | 0.25 (≈ 0.542 µM) | 0.125 (≈ 0.271 µM) | 0.25 (≈ 0.542 µM) | 0.25 (≈ 0.542 µM) | 0.5 (≈ 1.08 µM) | > 128 | 0.25 (≈ 0.542 µM) | > 128 | > 128 | 0.5 (≈ 1.08 µM) | > 128 | 128 (≈ 277 µM) | > 128 | > 128 | > 128 | 1 (≈ 2.17 µM) | > 128 | MIC (Pseudomonas aeruginosa [21]): > 128 µg/mL; MIC (Pseudomonas aeruginosa [22]): > 128 µg/mL; MIC (Pseudomonas aeruginosa [23]): > 128 µg/mL; MIC (Pseudomonas aeruginosa [24]): > 128 µg/mL; MIC (Pseudomonas aeruginosa [25]): > 128 µg/mL |
| CCO/N=C(/N)C1CN(c2nc3c(cc2F)c(=O)c(C(=O)O)cn3-c2ccc(F)cc2F)C/C1=N\OC (stereo not given) | 0.125 (≈ 0.241 µM) | 0.25 (≈ 0.482 µM) | 0.25 (≈ 0.482 µM) | 2 (≈ 3.86 µM) | 0.25 (≈ 0.482 µM) | 0.25 (≈ 0.482 µM) | 0.125 (≈ 0.241 µM) | 0.25 (≈ 0.482 µM) | > 128 | > 128 | > 128 | > 128 | > 128 | > 128 | > 128 | > 128 | > 128 | > 128 | 32 (≈ 61.7 µM) | > 128 | MIC (Pseudomonas aeruginosa [21]): > 128 µg/mL; MIC (Pseudomonas aeruginosa [22]): > 128 µg/mL; MIC (Pseudomonas aeruginosa [23]): > 128 µg/mL; MIC (Pseudomonas aeruginosa [24]): > 128 µg/mL; MIC (Pseudomonas aeruginosa [25]): > 128 µg/mL |
| CCn1cc(C(=O)O)c(=O)c2cc(F)c(N3C/C(=N\OC)C(/C(N)=N\O)C3)c(F)c21 (stereo not given) | 0.25 (≈ 0.59 µM) | 0.25 (≈ 0.59 µM) | 0.25 (≈ 0.59 µM) | 1 (≈ 2.36 µM) | 0.25 (≈ 0.59 µM) | 1 (≈ 2.36 µM) | 0.25 (≈ 0.59 µM) | 0.25 (≈ 0.59 µM) | 1 (≈ 2.36 µM) | > 128 | > 128 | > 128 | > 128 | > 128 | 128 (≈ 302 µM) | > 128 | > 128 | > 128 | 1 (≈ 2.36 µM) | > 128 | MIC (Pseudomonas aeruginosa [21]): 1 µg/mL (≈ 2.36 µM); MIC (Pseudomonas aeruginosa [22]): 1 µg/mL (≈ 2.36 µM); MIC (Pseudomonas aeruginosa [23]): 1 µg/mL (≈ 2.36 µM); MIC (Pseudomonas aeruginosa [24]): 1 µg/mL (≈ 2.36 µM); MIC (Pseudomonas aeruginosa [25]): > 128 µg/mL |
| CCO/N=C1\CN(c2c(F)cc3c(=O)c(C(=O)O)cn(C4CC4)c3c2OC)CC1/C(N)=N\OC (stereo not given) | 0.5 (≈ 1.05 µM) | 0.25 (≈ 0.526 µM) | 0.25 (≈ 0.526 µM) | 0.5 (≈ 1.05 µM) | 0.125 (≈ 0.263 µM) | 0.125 (≈ 0.263 µM) | 0.25 (≈ 0.526 µM) | 0.25 (≈ 0.526 µM) | 4 (≈ 8.41 µM) | 4 (≈ 8.41 µM) | > 128 | > 128 | 0.25 (≈ 0.526 µM) | 0.5 (≈ 1.05 µM) | > 128 | > 128 | > 128 | > 128 | 4 (≈ 8.41 µM) | > 128 | MIC (Pseudomonas aeruginosa [21]): > 128 µg/mL; MIC (Pseudomonas aeruginosa [22]): > 128 µg/mL; MIC (Pseudomonas aeruginosa [23]): > 128 µg/mL; MIC (Pseudomonas aeruginosa [24]): > 128 µg/mL; MIC (Pseudomonas aeruginosa [25]): > 128 µg/mL |
| CO/N=C1\CN(c2c(F)cc3c(=O)c(C(=O)O)cn(C4CC4)c3c2OC)CC1/C(N)=N\OC (stereo not given) | 0.125 (≈ 0.271 µM) | 0.25 (≈ 0.542 µM) | 0.125 (≈ 0.271 µM) | 0.25 (≈ 0.542 µM) | 0.25 (≈ 0.542 µM) | 0.25 (≈ 0.542 µM) | 0.125 (≈ 0.271 µM) | 0.25 (≈ 0.542 µM) | 8 (≈ 17.3 µM) | 0.25 (≈ 0.542 µM) | > 128 | > 128 | > 128 | > 128 | 128 (≈ 277 µM) | > 128 | > 128 | > 128 | 2 (≈ 4.33 µM) | > 128 | MIC (Pseudomonas aeruginosa [21]): 64 µg/mL (≈ 139 µM); MIC (Pseudomonas aeruginosa [22]): 128 µg/mL (≈ 277 µM); MIC (Pseudomonas aeruginosa [23]): > 128 µg/mL; MIC (Pseudomonas aeruginosa [24]): > 128 µg/mL; MIC (Pseudomonas aeruginosa [25]): 128 µg/mL (≈ 277 µM) |
